Converted amounts (≈) assume the structure as drawn.

System in one data set: not listed separately
The experiment in a line: Passive permeability of the compound in dog RRCK cells. It counts as ADME, cell-based, Canis lupus familiaris, MDCKII-LE. The conditions noted are these: MDCK, read-out: permeability. An outline of the steps: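 Passive permeability measured in the RRCK cell line; reported as 10^-6 cm/s.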
`Cc1cnc(NC(=O)c2cc(Oc3ccc(S(C)(=O)=O)cc3)c3cn(C4CC4)nc3c2)cn1`: the Papp came out at 15.5 ×10⁻⁶ cm/s.
Take `CCn1cc2c(Oc3ccc(S(C)(=O)=O)cc3)cc(C(=O)Nc3cnc(C)cn3)cc2n1`: the Papp was 13.4 ×10⁻⁶ cm/s.
Same read-out and setting: as for `Cc1cnc(NC(=O)c2cc(Oc3cnc(C(=O)N(C)C)cn3)c3cc(C)nn3c2)cn1`, the figure is 17 ×10⁻⁶ cm/s; as for `Cc1cnc(NC(=O)c2cc(Oc3ccc(S(=O)(=O)C4CC4)cc3)c3cn(C)nc3c2)cn1`, 17.8 ×10⁻⁶ cm/s.
Still for that read-out and setting: as for `Cc1cnc(NC(=O)c2cc(Oc3ccc(S(C)(=O)=O)cc3)c3cn(CCO)nc3c2)cn1`, the figure is 6.3 ×10⁻⁶ cm/s; as for `Cc1cnc(NC(=O)c2cc(Oc3ccc(C(=O)N(C)C)cc3)c3cn(C)nc3c2)cn1`, 14.6 ×10⁻⁶ cm/s.
Still for that read-out and setting: as for `CCn1cc2c(Oc3cnc(C(=O)N(C)C)c(F)c3)cc(C(=O)Nc3cnc(C)cn3)cc2n1`, the figure is 13.8 ×10⁻⁶ cm/s.

System in another data set: not listed separately
The experiment in a line: Kinetic solubility of the compound. It counts as physicochemical. Conditions: read-out: Kinetic_solubility.
On to `Cc1cnc(NC(=O)c2cc(Oc3ccc(S(C)(=O)=O)cc3)c3cn(C4CC4)nc3c2)cn1`, for which the solubility kinetic came to 0.5 µM (≈ 0.232 µg/mL).
On to `CNS(=O)(=O)c1ccc(Oc2cc(C(=O)Nc3cnc(C)cn3)cc3nn(C)cc23)cc1`, for which the solubility kinetic is 27 µM (≈ 12.2 µg/mL).
Regarding `CCn1cc2c(Oc3ccc(S(C)(=O)=O)cc3)cc(C(=O)Nc3cnc(C)cn3)cc2n1`, the solubility kinetic is 2.1 µM (≈ 0.948 µg/mL).
The same measure, in the same setting: for `Cc1cnc(NC(=O)c2cc(Oc3cnc(C(=O)N(C)C)cn3)c3cc(C)nn3c2)cn1` the value was 123 µM (≈ 53.2 µg/mL).
In the case of `Cc1cnc(NC(=O)c2cc(Oc3ccc(S(=O)(=O)C4CC4)cc3)c3cn(C)nc3c2)cn1`, the solubility kinetic came to 73 µM (≈ 33.8 µg/mL).
Same read-out and setting: as for `Cc1cnc(NC(=O)c2cc(Oc3ccc(S(C)(=O)=O)cc3)c3cn(CCO)nc3c2)cn1`, the figure is 24.4 µM (≈ 11.4 µg/mL).
Take `Cc1cnc(NC(=O)c2cc(Oc3ccc(C(=O)N(C)C)cc3)c3cn(C)nc3c2)cn1`: the solubility kinetic turned out to be 351 µM (≈ 151 µg/mL).
Still for that read-out and setting: as for `CCn1cc2c(Oc3cnc(C(=O)N(C)C)c(F)c3)cc(C(=O)Nc3cnc(C)cn3)cc2n1`, the figure is 367 µM (≈ 170 µg/mL).

System in another data set: not listed separately
The experiment in a line: Lipophilicity, log D of the compound by shake flask method. It counts as physicochemical. The conditions noted are these: octanol/water.
Regarding `Cc1cnc(NC(=O)c2cc(Oc3cnc(C(=O)N(C)C)cn3)c3cc(C)nn3c2)cn1`, the logD (in general, the decadic logarithm of the distribution of all forms, ionised or not, between an organic phase and buffer at a given pH) was found to be 1.87.
The compound `Cc1cnc(NC(=O)c2cc(Oc3cnc(C(=O)N(C)C)cn3)c3cc(C)oc3c2)cn1` came in with a pH-dependent lipophilicity (logD) of 2.16.
For the compound `CCn1cc2c(Oc3cnc(C(=O)N(C)C)c(F)c3)cc(C(=O)Nc3cnc(C)cn3)cc2n1`, the log distribution coefficient (logD) was 1.8.

System in the next data set: not listed separately
The experiment in a line: Intrinsic clearance of the compound in human liver microsomes. It counts as ADME, Microsome. Conditions: read-out: CLH. The essentials: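 Human liver microsomal stability; intrinsic clearance expressed as ml/min/kg.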
(Microsomes from liver hold many membrane-bound enzymes, among them those of drug oxidation.)
As for `Cc1cnc(NC(=O)c2cc(Oc3ccc(S(C)(=O)=O)cc3)c3cn(C4CC4)nc3c2)cn1`, the CLint scaled is under 8 mL/min/kg.
The same measure, in the same setting: for `CNS(=O)(=O)c1ccc(Oc2cc(C(=O)Nc3cnc(C)cn3)cc3nn(C)cc23)cc1` the value was under 8.6 mL/min/kg; for `CCn1cc2c(Oc3ccc(S(C)(=O)=O)cc3)cc(C(=O)Nc3cnc(C)cn3)cc2n1`, under 8 mL/min/kg; for `Cc1cnc(NC(=O)c2cc(Oc3cnc(C(=O)N(C)C)cn3)c3cc(C)nn3c2)cn1`, 13.7 mL/min/kg.
On the same count and under the same terms, as for `Cc1cnc(NC(=O)c2cc(Oc3ccc(S(=O)(=O)C4CC4)cc3)c3cn(C)nc3c2)cn1`, the figure is under 8 mL/min/kg; as for `Cc1cnc(NC(=O)c2cc(Oc3cnc(C(=O)N(C)C)cn3)c3cc(C)oc3c2)cn1`, under 8 mL/min/kg.
The same measure, in the same setting: for `Cc1cnc(NC(=O)c2cc(Oc3ccc(S(C)(=O)=O)cc3)c3cn(CCO)nc3c2)cn1` the value was under 8.9 mL/min/kg; for `Cc1cnc(NC(=O)c2cc(Oc3ccc(C(=O)N(C)C)cc3)c3cn(C)nc3c2)cn1`, 12.3 mL/min/kg.
For the compound `CCn1cc2c(Oc3cnc(C(=O)N(C)C)c(F)c3)cc(C(=O)Nc3cnc(C)cn3)cc2n1`, the CLint scaled came to 10.4 mL/min/kg.

For the next data set, the target named is T1, Hexokinase-4 (Homo sapiens, UniProt P35557).
T1 sequence (P35557 whole entry): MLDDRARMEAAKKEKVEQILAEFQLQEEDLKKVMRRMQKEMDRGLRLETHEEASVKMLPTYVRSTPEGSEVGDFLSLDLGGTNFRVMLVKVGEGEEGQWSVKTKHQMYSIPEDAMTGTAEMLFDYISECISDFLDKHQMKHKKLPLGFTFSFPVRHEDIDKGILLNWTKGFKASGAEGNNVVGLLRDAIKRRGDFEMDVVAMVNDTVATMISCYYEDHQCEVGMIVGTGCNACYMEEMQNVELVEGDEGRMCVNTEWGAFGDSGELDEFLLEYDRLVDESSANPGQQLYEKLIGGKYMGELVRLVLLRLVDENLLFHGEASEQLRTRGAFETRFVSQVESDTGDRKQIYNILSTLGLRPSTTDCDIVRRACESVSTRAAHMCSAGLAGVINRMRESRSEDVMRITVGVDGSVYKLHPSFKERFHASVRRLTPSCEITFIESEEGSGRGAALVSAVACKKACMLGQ
Kind of data set: Activation of recombinant human glucokinase assessed measuring rate of glucose 6-phosphate formation using G6PDH/NADP coupling.
Conditions: not given
As for `Cc1cnc(NC(=O)c2cc(Oc3ccc(S(N)(=O)=O)cc3)c3cn(C)nc3c2)cn1`, the concentration for a half-maximal effect (EC50) (in general, the concentration giving half of the maximal effect) was determined as 2320 nM.
With `Cc1cnc(NC(=O)c2cc(Oc3ccc(S(C)(=O)=O)cc3)c3cn(C4CC4)nc3c2)cn1`, the concentration giving a half-maximal response (EC50) turned out to be 2030 nM.
As for `CCn1cc2c(Oc3ccc(S(C)(=O)=O)cc3)cc(C(=O)Nc3cnc(C)cn3)cc2n1`, the concentration for a half-maximal effect (EC50) stood at 770 nM.
On the same count and under the same terms, as for `Cc1cnc(NC(=O)c2cc(Oc3cnc(C(=O)N(C)C)cn3)c3cc(C)nn3c2)cn1`, the figure is 620 nM.
The same measure, in the same setting: for `Cc1cnc(NC(=O)c2cc(Oc3ccc(S(=O)(=O)C4CC4)cc3)c3cn(C)nc3c2)cn1` the value was 510 nM.
On the same count and under the same terms, for `Cc1cnc(NC(=O)c2cc(Oc3ccc(S(C)(=O)=O)cc3)c3cn(CCO)nc3c2)cn1` the value was 1540 nM.
Take `CCn1cc2c(Oc3cnc(C(=O)N(C)C)c(F)c3)cc(C(=O)Nc3cnc(C)cn3)cc2n1`: the EC50 was found to be 230 nM.

Values taken from ChEMBL document CHEMBL2203262, “The design and synthesis of indazole and pyrazolopyridine based glucokinase activators for the treatment of type 2 diabetes mellitus” (Bioorg Med Chem Lett, 2012).
